From ChEMBL document CHEMBL3779865, “Discovery of Benzo[cd]indol-2(1H)-ones as Potent and Specific BET Bromodomain Inhibitors: Structure-Based Virtual Screening, Optimization, and Biological Evaluation” (J Med Chem, 2016)

Legend:
[1] = Cmax in Sprague-Dawley rat at 5 mg/kg, iv after 0.033 to 24 hrs; assay type: ADME, organism-based; set-up: dose 5 mg/kg, route intravenous; conditions: in vivo
[2] = Metabolic stability in rat liver microsomes assessed as parent compound remaining at 10 uM incubated for 40 mins by HPLC-MS/MS analysis in presence of NADPH; assay type: ADME; conditions: read-out: Stability
[3] = Half life in rat liver microsomes at 10 uM by HPLC-MS/MS analysis in presence of NADPH; assay type: ADME
[4] = Apparent permeability from apical to basolateral side in human Caco2 cells assessed as drug recovery at 10 uM incubated for 1 hr by HPLC-MS/MS analysis; assay type: ADME, cell-based; conditions: Caco-2, read-out: Drug recovery
[5] = Apparent permeability from apical to basolateral side in human Caco2 cells at 10 uM incubated for 1 hr by HPLC-MS/MS analysis; assay type: ADME, cell-based; conditions: Caco-2
[6] = Half life in rat liver microsomes at 1 uM by HPLC-MS/MS analysis in presence of NADPH; assay type: ADME
[7] = Metabolic stability in rat liver microsomes assessed as parent compound remaining at 1 uM incubated for 40 mins by HPLC-MS/MS analysis in presence of NADPH; assay type: ADME; conditions: read-out: Stability
[8] = Tmax in Sprague-Dawley rat at 5 mg/kg, iv; assay type: ADME, organism-based; conditions: in vivo
[9] = biological target: CREB-binding protein (Homo sapiens) (UniProt Q92793); experiment: Binding affinity to human His6-tagged CREBBP (R1081 to G1197 residues) expressed in Escherichia coli BL21(DE3) cells at 200 uM incubated for 30 mins by SYPRO orange staining based fluorescence thermal shift assay
CREB-binding protein (Homo sapiens), sequence (Q92793 2-2442 limits assumed): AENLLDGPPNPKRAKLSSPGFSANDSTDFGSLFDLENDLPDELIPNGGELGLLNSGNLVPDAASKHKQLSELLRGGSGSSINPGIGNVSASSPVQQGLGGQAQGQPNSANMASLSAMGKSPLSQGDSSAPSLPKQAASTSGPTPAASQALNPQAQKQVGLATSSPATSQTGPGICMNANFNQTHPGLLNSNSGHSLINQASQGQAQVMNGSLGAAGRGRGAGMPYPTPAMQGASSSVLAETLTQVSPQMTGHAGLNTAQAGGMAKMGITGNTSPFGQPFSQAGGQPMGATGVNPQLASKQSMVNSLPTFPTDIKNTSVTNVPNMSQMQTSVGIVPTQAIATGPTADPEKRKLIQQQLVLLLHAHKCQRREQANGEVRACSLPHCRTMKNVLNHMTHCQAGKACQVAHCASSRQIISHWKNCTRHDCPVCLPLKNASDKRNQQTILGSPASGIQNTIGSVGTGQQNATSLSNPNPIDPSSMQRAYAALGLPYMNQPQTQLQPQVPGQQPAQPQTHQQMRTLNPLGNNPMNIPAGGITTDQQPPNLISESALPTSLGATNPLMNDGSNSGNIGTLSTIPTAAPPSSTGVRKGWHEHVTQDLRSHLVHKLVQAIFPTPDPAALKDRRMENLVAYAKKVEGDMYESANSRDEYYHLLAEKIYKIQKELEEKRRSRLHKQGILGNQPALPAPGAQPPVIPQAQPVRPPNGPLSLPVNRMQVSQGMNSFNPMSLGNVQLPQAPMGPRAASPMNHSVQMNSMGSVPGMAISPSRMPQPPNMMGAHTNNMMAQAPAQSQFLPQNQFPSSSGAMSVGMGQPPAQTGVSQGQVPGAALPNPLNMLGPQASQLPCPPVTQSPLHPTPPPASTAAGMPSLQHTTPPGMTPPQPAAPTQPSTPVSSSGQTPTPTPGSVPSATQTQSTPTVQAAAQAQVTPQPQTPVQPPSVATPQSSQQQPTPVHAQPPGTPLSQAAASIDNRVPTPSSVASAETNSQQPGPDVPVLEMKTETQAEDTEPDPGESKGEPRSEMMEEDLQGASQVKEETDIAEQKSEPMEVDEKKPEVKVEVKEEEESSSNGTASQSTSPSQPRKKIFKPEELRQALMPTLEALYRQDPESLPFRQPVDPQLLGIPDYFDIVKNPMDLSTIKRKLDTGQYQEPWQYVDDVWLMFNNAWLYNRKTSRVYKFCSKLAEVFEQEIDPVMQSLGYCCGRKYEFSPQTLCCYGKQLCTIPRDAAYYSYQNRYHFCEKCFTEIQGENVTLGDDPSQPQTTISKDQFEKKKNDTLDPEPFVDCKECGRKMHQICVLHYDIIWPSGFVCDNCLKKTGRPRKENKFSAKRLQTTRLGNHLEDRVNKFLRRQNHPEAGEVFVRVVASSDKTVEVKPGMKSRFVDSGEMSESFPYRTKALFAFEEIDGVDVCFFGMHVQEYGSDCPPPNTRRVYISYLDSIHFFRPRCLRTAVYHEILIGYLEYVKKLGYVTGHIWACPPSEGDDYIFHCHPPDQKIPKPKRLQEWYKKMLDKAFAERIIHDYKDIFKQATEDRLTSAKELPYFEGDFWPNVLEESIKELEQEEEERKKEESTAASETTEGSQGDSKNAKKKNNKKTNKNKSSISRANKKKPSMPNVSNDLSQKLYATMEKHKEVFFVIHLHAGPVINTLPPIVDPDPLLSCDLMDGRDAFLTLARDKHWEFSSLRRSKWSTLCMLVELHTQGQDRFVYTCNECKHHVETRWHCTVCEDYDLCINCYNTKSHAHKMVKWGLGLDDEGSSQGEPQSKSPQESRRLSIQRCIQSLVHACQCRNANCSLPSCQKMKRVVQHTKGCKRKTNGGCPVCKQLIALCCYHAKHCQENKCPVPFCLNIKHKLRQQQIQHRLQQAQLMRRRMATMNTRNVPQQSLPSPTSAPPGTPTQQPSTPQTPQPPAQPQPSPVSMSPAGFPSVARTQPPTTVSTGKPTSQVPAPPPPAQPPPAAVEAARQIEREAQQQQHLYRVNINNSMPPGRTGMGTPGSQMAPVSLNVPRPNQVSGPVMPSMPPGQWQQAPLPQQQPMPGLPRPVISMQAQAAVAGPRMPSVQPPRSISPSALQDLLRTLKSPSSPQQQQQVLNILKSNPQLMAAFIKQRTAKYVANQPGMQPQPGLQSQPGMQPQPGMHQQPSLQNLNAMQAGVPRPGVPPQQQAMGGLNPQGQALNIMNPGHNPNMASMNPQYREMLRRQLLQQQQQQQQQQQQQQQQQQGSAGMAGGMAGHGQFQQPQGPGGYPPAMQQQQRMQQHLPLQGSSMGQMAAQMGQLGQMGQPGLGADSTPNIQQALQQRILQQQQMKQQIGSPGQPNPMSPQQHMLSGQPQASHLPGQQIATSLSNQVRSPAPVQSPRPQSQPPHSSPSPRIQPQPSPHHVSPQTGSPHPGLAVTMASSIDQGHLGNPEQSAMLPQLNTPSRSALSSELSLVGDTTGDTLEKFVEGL
Outline: (§1)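 His6-tagged bromodomain constructs expressed in E. coli BL21(DE3) (grown at 25 °C to OD600 ~1.0, induced with 0.1 mM IPTG at 16 °C for 16 h). Purified by Ni affinity then gel filtration. Final 10 μM protein and 200 μM compound in 10 mM HEPES pH 7.5, 150 mM NaCl, DMSO ≤1%. SYPRO Orange 1:1000, 30 min on ice. Melt 30–75 °C at 0.3 °C/min. Triplicates. Tm from Boltzmann fit; ΔTm = Tm with minus without compound.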

[10] = biological target: T1, Bromodomain-containing protein 1 (Homo sapiens) (UniProt O95696); experiment: Binding affinity to human His6-tagged BRD1 (E556 to A688 residues) expressed in Escherichia coli BL21(DE3) cells at 200 uM incubated for 30 mins by SYPRO orange staining based fluorescence thermal shift assay; outline: as §1
T1 sequence (whole entry): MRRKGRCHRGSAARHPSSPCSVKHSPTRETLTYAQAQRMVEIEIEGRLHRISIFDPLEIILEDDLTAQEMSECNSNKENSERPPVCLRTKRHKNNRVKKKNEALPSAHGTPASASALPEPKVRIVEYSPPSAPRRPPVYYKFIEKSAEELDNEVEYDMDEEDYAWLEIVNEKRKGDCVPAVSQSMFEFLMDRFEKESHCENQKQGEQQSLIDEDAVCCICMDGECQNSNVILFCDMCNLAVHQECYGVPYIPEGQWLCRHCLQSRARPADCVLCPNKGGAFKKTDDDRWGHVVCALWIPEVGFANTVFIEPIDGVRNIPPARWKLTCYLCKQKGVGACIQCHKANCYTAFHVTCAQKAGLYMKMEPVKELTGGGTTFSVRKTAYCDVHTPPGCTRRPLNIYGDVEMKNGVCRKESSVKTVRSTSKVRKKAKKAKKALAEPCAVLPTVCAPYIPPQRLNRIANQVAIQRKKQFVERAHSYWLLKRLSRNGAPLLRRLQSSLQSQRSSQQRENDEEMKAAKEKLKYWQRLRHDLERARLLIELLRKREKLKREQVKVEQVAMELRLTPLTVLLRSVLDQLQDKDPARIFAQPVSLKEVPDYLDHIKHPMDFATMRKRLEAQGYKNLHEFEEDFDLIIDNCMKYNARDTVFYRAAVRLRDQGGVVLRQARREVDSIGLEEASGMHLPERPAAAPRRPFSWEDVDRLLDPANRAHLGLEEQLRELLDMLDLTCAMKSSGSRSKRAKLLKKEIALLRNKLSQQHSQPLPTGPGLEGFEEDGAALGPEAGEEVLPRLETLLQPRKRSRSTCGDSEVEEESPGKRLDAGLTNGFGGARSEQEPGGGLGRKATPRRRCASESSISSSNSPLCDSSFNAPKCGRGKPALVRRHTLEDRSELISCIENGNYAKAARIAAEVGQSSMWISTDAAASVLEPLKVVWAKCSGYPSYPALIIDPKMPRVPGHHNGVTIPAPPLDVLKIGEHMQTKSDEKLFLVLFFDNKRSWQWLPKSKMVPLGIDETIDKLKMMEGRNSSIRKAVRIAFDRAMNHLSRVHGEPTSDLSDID

MV4-11 = experiment: Antiproliferative activity against human MV4-11 cells after 72 hrs by CCK8 assay; assay type: functional, cell-based; conditions: Homo sapiens, MV4-11, 72 h; read-out: IC50
[11] = biological target: Bromodomain testis-specific protein (Homo sapiens) (UniProt Q58F21); experiment: Binding affinity to human His6-tagged BRDT bromodomain 1 (N21 to E137 residues) expressed in Escherichia coli BL21(DE3) cells at 200 uM incubated for 30 mins by SYPRO orange staining based fluorescence thermal shift assay; outline: as §1
HT-29 = experiment: Antiproliferative activity against human HT-29 cells after 72 hrs by CCK8 assay; assay type: functional, cell-based; conditions: Homo sapiens, HT-29, 72 h; read-out: IC50
[12] = biological target: Bromodomain-containing protein 2 (Homo sapiens) (UniProt P25440); experiment: Binding affinity to human His6-tagged BRD2 bromodomain 1 (K77 to N194 residues) expressed in Escherichia coli BL21(DE3) cells at 200 uM incubated for 30 mins by SYPRO orange staining based fluorescence thermal shift assay; outline: as §1
Bromodomain-containing protein 2 (Homo sapiens), sequence (P25440 whole entry, looked up, the tested form may be a part): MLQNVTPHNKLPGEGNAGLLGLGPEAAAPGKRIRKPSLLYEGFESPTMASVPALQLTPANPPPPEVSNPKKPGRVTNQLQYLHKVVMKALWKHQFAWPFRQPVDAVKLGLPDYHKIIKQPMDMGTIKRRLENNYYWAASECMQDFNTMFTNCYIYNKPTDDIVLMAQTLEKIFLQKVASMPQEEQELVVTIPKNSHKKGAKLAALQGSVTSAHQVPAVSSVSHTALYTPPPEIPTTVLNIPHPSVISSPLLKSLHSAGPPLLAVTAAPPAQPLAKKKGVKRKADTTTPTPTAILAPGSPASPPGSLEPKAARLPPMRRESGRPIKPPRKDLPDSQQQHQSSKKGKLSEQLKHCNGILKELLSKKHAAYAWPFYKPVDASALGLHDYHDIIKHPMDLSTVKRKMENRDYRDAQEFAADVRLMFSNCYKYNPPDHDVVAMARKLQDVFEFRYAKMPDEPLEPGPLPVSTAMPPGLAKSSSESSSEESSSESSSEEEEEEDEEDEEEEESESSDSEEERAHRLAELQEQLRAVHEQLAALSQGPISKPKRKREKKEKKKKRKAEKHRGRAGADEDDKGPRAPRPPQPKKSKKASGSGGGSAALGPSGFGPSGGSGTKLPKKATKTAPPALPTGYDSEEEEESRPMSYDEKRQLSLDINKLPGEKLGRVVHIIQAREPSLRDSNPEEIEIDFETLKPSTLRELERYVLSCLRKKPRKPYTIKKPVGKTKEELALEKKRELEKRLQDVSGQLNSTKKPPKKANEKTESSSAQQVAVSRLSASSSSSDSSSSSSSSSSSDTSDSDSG

[13] = Half life in Sprague-Dawley rat at 5 mg/kg, iv; assay type: ADME, organism-based; conditions: in vivo
[14] = Apparent permeability from basolateral to apical side in human Caco2 cells at 10 uM incubated for 1 hr by HPLC-MS/MS analysis; assay type: ADME, cell-based; conditions: Caco-2
[15] = Apparent permeability from basolateral to apical side in human Caco2 cells assessed as drug recovery at 10 uM incubated for 1 hr by HPLC-MS/MS analysis; assay type: ADME, cell-based; conditions: Caco-2, read-out: Drug recovery
[16] = Antiproliferative activity against human HL60 cells after 72 hrs by CCK8 assay; assay type: functional, cell-based, HL-60; conditions: Homo sapiens, HL-60, 72 h; read-out: IC50
[17] = biological target: Histone acetyltransferase p300 (Homo sapiens) (UniProt Q09472); experiment: Binding affinity to human His6-tagged EP300 (A1040 to G1161 residues) expressed in Escherichia coli BL21(DE3) cells at 200 uM incubated for 30 mins by SYPRO orange staining based fluorescence thermal shift assay; outline: as §1
[18] = biological target: Histone-lysine N-methyltransferase ASH1L (Homo sapiens) (UniProt Q9NR48); experiment: Binding affinity to human His6-tagged ASH1L (E2433 to E2564 residues) expressed in Escherichia coli BL21(DE3) cells at 200 uM incubated for 30 mins by SYPRO orange staining based fluorescence thermal shift assay; outline: as §1

SMILES	Cmax [1] [ng/mL]	remaining at 40 min, 10 µM [2] [%]	half-life at 10 µM [3] [min]	recovery at 1 h, 10 µM [4] [%]	Papp A→B at 1 h, 10 µM [5] [×10⁻⁶ cm/s]	half-life at 1 µM [6] [min]	remaining at 40 min, 1 µM [7] [%]	Tmax [8] [min]	ΔTm [9] [°C]	ΔTm [10] [°C]	IC50 (MV4-11) [µM]	ΔTm [11] [°C]	IC50 (HT-29) [µM]	ΔTm [12] [°C]	half-life [13] [min]	Papp B→A at 1 h, 10 µM [14] [×10⁻⁶ cm/s]	recovery at 1 h, 10 µM [15] [%]	IC50 [16] [µM]	ΔTm [17] [°C]	ΔTm [18] [°C]
CCN1C(=O)c2cccc3c(S(=O)(=O)NC4CCCCC4)ccc1c23	875	57.5	34.3	90	21.2	4.3	4.5	1.98	1.8	2.4	3.46	5.3	8.5	5.9	67.8	28	85	2.01	2.4	0.8
CCN1C(=O)c2cccc3c(NS(=O)(=O)c4cc(Br)ccc4OC)ccc1c23	2170	> 85	> 40	111	12.7	32.4	57.2	1.98	3.5	0.1	1.3	4.7	12.9	5.6	58.8	30.9	117	2.99	3.5	-1.1
